From ChEMBL document CHEMBL3817782, “Synthesis, Structural Elucidation, and Biological Evaluation of NSC12, an Orally Available Fibroblast Growth Factor (FGF) Ligand Trap for the Treatment of FGF-Dependent Lung Tumors” (J Med Chem, 2016)
In brackets after ≈: the same amount, converted by molar mass. Activity calls are given as the source filed them. No cut-off for these calls is given here.

What was measured:
[1] = biological target: T1, Fibroblast growth factor 2 (Homo sapiens, UniProt P09038); test: Inhibition of human recombinant FGF2 assessed as reduction in HSPG/FGF2/[…] interaction by measuring FGF2 mediated […]-CHO-flg-1A-luc cell to CHO-K1 cell adhesion incubated for 2 hrs by luciferase assay; format: cell-based
T1 sequence (P09038 143-288 limits assumed): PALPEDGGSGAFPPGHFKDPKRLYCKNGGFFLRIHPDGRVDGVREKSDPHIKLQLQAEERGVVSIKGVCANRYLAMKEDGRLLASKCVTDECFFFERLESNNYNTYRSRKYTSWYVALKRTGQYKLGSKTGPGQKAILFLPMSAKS
Method in brief: (§1)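 Wild-type CHO-K1 monolayers fixed in 3% glutaraldehyde for 2 h at 4 °C, quenched with 0.1 M glycine. A745-CHO-flg-1A-luc cells (50 000 cells/cm²) added in serum-free medium plus 10 mM EDTA, with or without 30 ng/mL FGF2, plus increasing compound concentrations in 3% DMSO. Incubated 2 h at 37 °C. Unattached cells washed off; bound-cell luciferase measured. Triplicates.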

[2] = Antiproliferative activity against mouse LLC cells incubated for 48 hrs by PI-staining based flow cytometry; format: functional, cell-based; settings: Lewis lung carcinoma
Method in brief: (§2)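 LLC cells kept in DMEM plus 10% heat-inactivated FBS and cultured 48 h with compound in medium plus 1% DMSO final. PI-negative viable cells counted by flow cytometry to give absolute counts.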

[3] = tested on: NCI-H520; test: Antiproliferative activity against human NCI-H520 cells incubated for 72 hrs by PI-staining based flow cytometry; format: functional, cell-based; settings: NCI-H520, 72 h
Method in brief: (§3)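 H520 cells kept in RPMI plus 10% FBS and cultured 72 h with compound in medium plus 1% DMSO final. Viable PI-negative cells counted by flow cytometry, with absolute counts from the analyzer's counting function.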

[4] = tested on: Lewis lung carcinoma; test: Antiangiogenic activity against mouse LLC cells xenografted in C57BL/6 mouse assessed as pale appearance at 7.5 mg/kg administered as oral gavage for 7 days daily; format: functional, organism-based
Method in brief: (§4)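 Eight-week-old C57BL/6 mice given 5 × 10^5 LLC cells sc in the dorsolateral flank in PBS. Dosing started once tumors were palpable: 7.5 mg/kg or vehicle daily by gavage in DMSO/H2O (1:1). Tumors measured in two dimensions, volume taken as (D × d²)/2. At the end, tumors harvested, weighed and photographed. Body weight and clinical signs followed throughout.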

[5] = biological target: T1, Fibroblast growth factor 2; test: Binding affinity to human recombinant FGF2 at 8 to 150 uM treated for 4 mins measured after 10 mins by surface plasmon resonance spectroscopic analysis
Method in brief: (§5)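 Human recombinant FGF2 (20 μg/mL in 10 mM sodium acetate, pH 6.0) coupled to an EDC/NHS-activated CM5 chip, with an ethanolamine-blocked dextran reference cell. Compounds injected at 8–150 μM for 4 min (30 μL/min), then 10 min dissociation. Apparent Kd taken from dose-dependent binding. Samples in PBS with 3% DMSO.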

[6] = Kinetic solubility in 3% DMSO solution in PBS up to 30 uM stirred for 5 mins by HPLC-MS/MS analysis; format: physicochemical; settings: buffer
Method in brief: (§6)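 Fresh DMSO stocks diluted into PBS to nominal 100, 44, 29, 16 and 8.9 μM, 3% DMSO final. Stirred 5 min (250 rpm, rt), centrifuged to remove undissolved material. Supernatant diluted 1:100 in MeCN containing internal standard (100 nM) and quantified by HPLC–ESI-MS/MS.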

[7] = biological target: T1, Fibroblast growth factor 2; test: Inhibition of human recombinant FGF2 assessed as reduction in HSPG/FGF2/[…] interaction by measuring FGF2 mediated […]-CHO-flg-1A-luc cell to CHO-K1 cell adhesion at 100 uM incubated for 2 hrs by luciferase assay; format: cell-based; method in brief: as §1
[8] = biological target: T1, Fibroblast growth factor 2; test: Inhibition of human recombinant FGF2 assessed as suppression of FGFR1 phosphorylation in mouse LLC cells at 100 uM incubated for 20 mins by Western blot analysis; format: cell-based
Method in brief: (§7)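 LLC cells stimulated with FGF2 (30 ng/mL) with or without compound in medium plus 3% DMSO for 20 min. Cells lysed in RIPA buffer with 1% Triton X-100, 0.2% Brij and 1 mM orthovanadate. Immunoblotted with anti-phospho-FGFR1, with β-actin as loading control.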

[9] = tested on: Lewis lung carcinoma; test: Antiproliferative activity against mouse LLC cells at 0.3 to 10 uM incubated for 48 hrs by PI-staining based flow cytometry; format: functional, cell-based; method in brief: as §2
[10] = tested on: NCI-H520; test: Antiproliferative activity against human NCI-H520 cells at 0.3 to 10 uM incubated for 72 hrs by PI-staining based flow cytometry; format: functional, cell-based; method in brief: as §3
[11] = Kinetic solubility in DMEM buffer/1% DMSO assessed as recovered drug level at 10 uM after 4 hrs by HPLC-MS/MS analysis; format: physicochemical; settings: DMEM buffer with 1% DMSO; read-out: Drug recovery
Method in brief: (§8)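 Fresh DMSO stocks added 1:100 to DMEM plus 0.4% FBS, giving nominal 10, 6 or 3 μM and 1% DMSO final. Stirred 4 h (250 rpm, rt), centrifuged, supernatant diluted 1:100 in MeCN with internal standard. Quantified by HPLC–MS/MS.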

[12] = Dissociation constant, pKa of the compound in methanol-water mixture at 25 +/- 1 degC by potentiometric pH-metric method; format: physicochemical
Method in brief: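 Potentiometric pH-metric titration in methanol–water mixtures from 40 to 10%. Aqueous pKa extrapolated. Titration curves fitted by nonlinear multiparametric analysis.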

[13] = Kinetic solubility in DMEM buffer at 10 uM after 4 hrs in presence of EDTA by HPLC-MS/MS analysis; format: physicochemical; settings: DMEM buffer with EDTA; read-out: Kinetic_solubility
Method in brief: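 10 μM (nominal) in DMEM plus 0.4% FBS with 2 mM EDTA and 1% DMSO final. Stirred 4 h (250 rpm, rt), then centrifuged. Supernatant diluted 1:100 in MeCN with internal standard and measured by HPLC–MS/MS. Mean of recovered concentration reported with ±.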

[14] = Kinetic solubility in DMEM buffer/1% DMSO assessed as recovered drug level at 6 uM after 4 hrs by HPLC-MS/MS analysis; format: physicochemical; settings: DMEM buffer with 1% DMSO; read-out: Drug recovery; method in brief: as §8
[15] = Kinetic solubility in DMEM buffer/1% DMSO assessed as recovered drug level at 3 uM after 4 hrs by HPLC-MS/MS analysis; format: physicochemical; settings: DMEM buffer with 1% DMSO; read-out: Drug recovery; method in brief: as §8
[16] = tested on: Lewis lung carcinoma; test: Antitumor activity against mouse LLC cells xenografted in C57BL/6 mouse assessed as tumor growth inhibition at 7.5 mg/kg administered as oral gavage for 7 days daily relative to vehicle-treated control; format: functional, organism-based; method in brief: as §4
[17] = tested on: Mus musculus; test: Toxicity in C57BL/6 mouse xenografted with mouse LLC cells assessed as effect on body weight at 7.5 mg/kg administered as oral gavage for 7 days daily; format: organism-based; settings: in vivo, 168 h; method in brief: as §4
[18] = tested on: Mus musculus; test: Toxicity in C57BL/6 mouse xenografted with mouse LLC cells assessed as effect on clinical parameters at 7.5 mg/kg administered as oral gavage for 7 days daily; format: organism-based; settings: in vivo, 168 h; method in brief: as §4
[19] = Plasma concentration in C57BL/6 mouse at 7.5 mg/kg administered as single dose measured after 30 mins; format: ADME, organism-based
Method in brief: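 Eight-week-old mice given 7.5 mg/kg orally, with blood drawn 30 min, 2 h and 8 h later. Plasma proteins precipitated with acetonitrile containing internal standard (1:2). Analyte quantified by HPLC–ESI-MS/MS against calibration curves in spiked blank mouse plasma (linear 1–500 nM, LOQ 1 nM). Extraction recovery 90–95%.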

[20] = Kinetic solubility in 3% DMSO solution in PBS at 44 to 100 uM stirred for 5 mins by HPLC-MS/MS analysis; format: physicochemical; settings: buffer; method in brief: as §6
[21] = biological target: T1, Fibroblast growth factor 2; test: Binding affinity to human recombinant FGF2 treated for 4 mins measured after 10 mins by surface plasmon resonance spectroscopic analysis; method in brief: as §5
[22] = biological target: T1, Fibroblast growth factor 2; test: Inhibition of human recombinant FGF2 assessed as suppression of FGF2-stimulated FGFR1 phosphorylation in mouse LLC cells at 25 uM incubated for 20 mins by Western blot analysis; format: cell-based; method in brief: as §7

Row | IC50 [1] [µM] | IC50 [3] [µM] | Kinetic_solubility [6] | solubility kinetic at 4 h, 10 µM [11] [µM] | pKa [12] | concentration at 0.5 h [19] [nM] | SMILES | IC50 [2] [µM] | Activity [4] | TGI [16] | Activity [17] | Activity [18] | further results
1 | 10 | 4.1 |  |  |  |  | C[C@]12CC[C@H]3[C@@H](CC=C4C[C@@H](O)CC[C@@]43C)[C@@H]1CC[C@@H]2C(O)CC(O)(C(F)(F)F)C(F)(F)F (some centres undefined) | 2 | Active |  |  |  | 
2 |  |  | Insoluble | 2.1 (≈ 1.02 µg/mL) | 9.08 | 128 | C[C@]12CC[C@H]3[C@@H](CC=C4C[C@@H](O)CC[C@@]43C)[C@@H]1CC[C@@H]2[C@H](O)CC(O)(C(F)(F)F)C(F)(F)F |  |  | inactive | Non-toxic | Non-toxic | Activity [5]: inactive; inhibition [7]: inactive; inhibition [8]: inactive; Activity [9]: inactive; Activity [10]: inactive; solubility kinetic at 4 h, 10 µM [13]: 1.73 µM; solubility kinetic at 4 h, 6 µM [14]: 1.7 µM (≈ 0.824 µg/mL); solubility kinetic at 4 h, 3 µM [15]: 1.4 µM (≈ 0.678 µg/mL)
3 | 10 | 4.1 | soluble | 10.7 (≈ 5.18 µg/mL) | 9.04 | 316 | C[C@]12CC[C@H]3[C@@H](CC=C4C[C@@H](O)CC[C@@]43C)[C@@H]1CC[C@@H]2[C@@H](O)CC(O)(C(F)(F)F)C(F)(F)F | 2 | Active | Active | Non-toxic | Non-toxic | Kinetic_solubility [20]: Insoluble; Activity [21]: Dose-dependent effect; Kd [21]: 40 µM; inhibition [22]: Active
